PostGolgi yeast – growth inhibition of a yeast mutant, post-Golgi transport screen; post-Golgi transport phenotypic cell assay; actives 0.9% (n = 98,000); AID 739; inhibition, % at 10 µM;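 also: yeast cells grown in 1536-well plates; yeast grown about 18 h at 30C before absorbance read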
PostGolgi ctrl – inhibits growth of the yeast control strain | efflux-deficient yeast background strain, growth absorbance A615, 16 h | inhibition, % at 10 µM | actives 5% (n = 98,000) | AID 738
E coli WT exp – growth inhibitors of E. coli BW25113 wild type; OD600 absorbance; growth inhibition, % at 100 µM; actives 0.15% (n = 98,000); AID 710;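 active = growth inhibition above about 50% at one test dose, limit read from the data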;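 also: growth measured after 20 h incubation at 37 °C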
Pyk2 oligo antag – Pyk2 (human) oligomerization antagonism; Q293 cells, Pyk2 FERM NanoBiT luminescence; active compounds read low; z-score (the deposit names both 25 µM and 10 µM); Q14289; actives 0.83% (n = 99,000);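 active = Z-score of -3 or lower, scaled per plate to the spread of control and sample wells; inactive = z-score above -3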;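 also: negative z-score means lost luminescence so less FERM oligomerization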
Target sequence (Q14289 whole entry, looked up): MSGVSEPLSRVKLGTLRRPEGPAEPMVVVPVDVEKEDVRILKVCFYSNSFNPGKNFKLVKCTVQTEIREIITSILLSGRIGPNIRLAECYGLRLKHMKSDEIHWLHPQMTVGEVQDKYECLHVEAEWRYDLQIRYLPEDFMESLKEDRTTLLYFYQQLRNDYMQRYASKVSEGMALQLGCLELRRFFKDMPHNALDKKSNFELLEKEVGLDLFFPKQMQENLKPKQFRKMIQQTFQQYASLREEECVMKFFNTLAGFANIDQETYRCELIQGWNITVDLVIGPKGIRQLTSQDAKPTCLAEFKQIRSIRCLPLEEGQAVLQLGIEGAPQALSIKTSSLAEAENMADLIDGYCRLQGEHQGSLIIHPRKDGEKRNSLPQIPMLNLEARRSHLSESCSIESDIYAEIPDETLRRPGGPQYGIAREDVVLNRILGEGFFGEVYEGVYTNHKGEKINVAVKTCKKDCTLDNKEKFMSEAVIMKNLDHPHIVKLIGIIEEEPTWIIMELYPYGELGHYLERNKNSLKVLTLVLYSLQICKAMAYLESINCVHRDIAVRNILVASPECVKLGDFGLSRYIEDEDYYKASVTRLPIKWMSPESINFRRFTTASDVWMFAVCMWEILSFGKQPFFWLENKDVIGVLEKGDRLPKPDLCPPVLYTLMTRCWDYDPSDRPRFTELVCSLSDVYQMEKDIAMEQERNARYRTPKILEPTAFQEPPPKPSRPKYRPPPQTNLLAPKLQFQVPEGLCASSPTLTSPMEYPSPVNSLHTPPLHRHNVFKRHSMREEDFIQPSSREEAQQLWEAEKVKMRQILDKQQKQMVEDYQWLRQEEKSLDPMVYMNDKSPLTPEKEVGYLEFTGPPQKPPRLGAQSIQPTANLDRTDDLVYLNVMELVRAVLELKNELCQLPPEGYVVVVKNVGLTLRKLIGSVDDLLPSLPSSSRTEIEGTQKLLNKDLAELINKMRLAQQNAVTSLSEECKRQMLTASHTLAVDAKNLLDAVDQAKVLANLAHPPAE
tolC growth inh – blocks growth of E. coli BW25113 tolC mutant | OD615 | growth inhibition, % at 10 µM (by protocol) | AID 573 | actives 2.2% (n = 65,000);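 active = growth inhibition at or above a cutoff equal to the mean over every tested compound plus 3 SD, cut at about 60% in these data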;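 also: growth measured after 20 h incubation at 37 °C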
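Assay system: tolC-deleted E. coli BW25113. Medium: kanamycin-containing LB broth (50 µg/mL). Dosing: 10 µM final, single dose. Timing: bacterial growth with compound for 20 h at 37 °C. Detection: A615 absorbance measurement. Read-out basis: growth inhibition in percent.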
Candida biofilm – kills Candida albicans biofilms. C. albicans biofilm + clotrimazole, Alamar Blue. inhibition, % at 6 µM. actives 0.14% (n = 85,000);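 active = inhibition above 20%; inactive = inhibition below 20%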;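 also: preformed 24 hr biofilms exposed to compound for 48 hr; 0% = biofilm without compound and 100% = blank killed by clotrimazole plus chlorhexidine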
The depositor's hits bear a star; . = no result given. Only some compounds are listed: those with a hit (about 6.5% of all), similar ones and a draw of the others. Rule as the data show it, unless noted: active = inhibition above about 30%; inactive = the rest.

SMILES | PostGolgi yeast | PostGolgi ctrl | E coli WT exp | Pyk2 oligo antag | tolC growth inh | Candida biofilm
Cc1ccc(-c2csc3nnc(SCC(=O)Nc4nsc(-c5ccccc5)n4)n23)cc1 | 10 | 41* | -9 | -1.2 | 30 | 9
CC1=CC(C)(C)N2C(=O)C3(SCC(=O)N3c3ccc(O)cc3)c3cc(C)cc1c32 (stereo not drawn) | -2 | 15 | 4 | -2.3 | 87* | 0
O=S(=O)(c1ccccc1)c1nc(-c2ccco2)oc1N1CCCCCC1 | -8 | 42* | -10 | 0.86 | 82* | -1
O=C(N/N=C\c1cn(-c2ccccc2)nc1-c1ccccc1)c1ccc2c(c1)OCO2 | -6 | 34* | -7 | -1.9 | . | .
O=C(COC(=O)c1cc(=O)[nH]c2ccccc12)NC(=O)NC1CCCCC1 | 3 | 30 | -6 | -3.7* | 15 | 3
CCCCCn1c(CN2CCN(c3cccc(Cl)c3)CC2)nc2c1c(=O)[nH]c(=O)n2C | 2 | 45* | 1 | -1.1 | 14 | 8
Cn1c(CCNC(=O)c2ccc(Cl)cc2)n[nH]c1=S | -8 | -4 | -3 | -0.09 | . | .
CC(C)=CCc1c(O)ccc(C(=O)Cc2ccccc2)c1O | 7 | 34* | 4 | -2.9 | . | .
CC1CCN(C(=O)c2cc(-c3ccccc3O)on2)CC1 | -10 | 35* | 2 | . | -1 | -1
Cc1ccc(C)n1-n1c(C)nc2sc3c(c2c1=O)CCCCC3 | -2 | 50* | -3 | 0.56 | 67* | 7
O=C1Cn2c(nc3ccccc32)N1c1cccc(C(F)(F)F)c1 | -2 | 17 | 2 | -0.33 | . | -3
CCOC(=O)CSc1nc(N)c(C#N)c(CC(C)C)c1C#N | 1 | 40* | 4 | -1.4 | 4 | 10
COc1ccc2c(c1)sc1nc(-c3ccccc3)cn12 | 7 | 10 | -11 | -1.5 | 99* | 1
CC(=O)c1ccc(N2CCN(C(=O)COc3ccccc3F)CC2)c(F)c1 | . | . | . | 0.88 | . | 7
c1ccc(-c2c(-c3ccccc3)n(Cc3ccco3)c3ncnc(NCCCn4ccnc4)c23)cc1 | 96* | 94* | 13 | -2.2 | . | 4
Cn1nnnc1P(=O)(c1ccccc1)c1ccccc1 | -11 | -3 | 3 | 0.05 | -7 | 10
CN(C)CC(=O)c1ccc(-c2ccccc2)cc1 | 0 | 5 | 14 | 1.2 | -4 | -4
O=C(NCc1ccc(Cl)cc1)c1noc2c1CCCCC2 | 6 | 14 | -2 | 0.32 | 30 | 10
Cn1c(=O)[nH]c(=O)c2c1nc(Br)n2CCSc1ncccn1 | -6 | 36* | 1 | -0.53 | -14 | 2
N#Cc1cc2ccccc2nc1SCC(=O)Nc1ccc(S(=O)(=O)N2CCCC2)cc1 | -13 | 1 | -13 | -1.2 | 19 | .
Cn1c(C(=O)NCc2ccc3c(c2)OCO3)cc2sccc21 | -14 | 8 | -4 | -0.92 | 18 | -1
N#CCN1CCN(CCC(=O)Nc2ccc(OCc3ccccc3)cc2)CC1 | 0 | 8 | 5 | 2.3 | . | 3
CCn1cnc2sc(C(=O)O)c(C)c2c1=O | -8 | 1 | 4 | 0.83 | -14 | 4
CC(=O)NCCC(=O)NCc1ccc(F)cc1 | -4 | 9 | 4 | 0.75 | . | 5
Cc1ccc(Cl)cc1N1CCN(C(=O)C2(S(=O)(=O)c3ccc(Cl)cc3)CC2)CC1 | -4 | 40* | -5 | 0.85 | . | 4
SMILES | PostGolgi yeast | PostGolgi ctrl | E coli WT exp | Pyk2 oligo antag | tolC growth inh | Candida biofilm
Cc1nn(Cc2ccc(Cl)c(Cl)c2)c(C)c1NC(=O)c1noc2c1CCCCC2 | -9 | 1 | -8 | -1.4 | -16 | 4
CCc1ccccc1N1CCN(S(=O)(=O)c2cc(OC)ccc2OC)CC1 | -10 | 23 | -19 | -3.3* | 58 | 6
N#CCCN1CCN(CCC#N)CC1 | 0 | 9 | -2 | 0.23 | -27 | 2
CC1CCN(S(=O)(=O)c2ccc3[nH]c(=O)cc(C(=O)O)c3c2)CC1 | -15 | 31* | 1 | 0.3 | -4 | 1
O=C(NCCCn1ccnc1)c1ccc(Br)o1 | -9 | 1 | 2 | -0.19 | . | .
O=C(CSc1nnc(-c2cc3ccccc3cc2O)n1Cc1ccco1)N1CCc2ccccc2C1 | 2 | 80* | -9 | -0.43 | . | -4
CCOC(=O)N1CCC(c2cc(=O)n3[nH]c(-c4ccccc4)cc3n2)CC1 | 1 | 22 | -7 | . | 12 | 0
C/C(=N\OC(=O)NC(C)C)c1sc(-c2ccccc2)nc1C | -3 | 18 | 8 | -0.86 | . | .
CC1CCN(C(=O)CSCC(=O)Nc2nc(-c3cccs3)cs2)CC1 | -1 | 65* | -12 | . | 44 | 9
CC1CCN(CC(=O)N2CCCc3c2c(=O)oc2ccc(OCc4ccccc4)cc32)CC1 | 4 | 7 | 0 | 0.04 | . | 0
CCOC(=O)c1c(C)n(C)c2ccc(OC)c(NS(=O)(=O)c3ccc(Cl)s3)c12 | -7 | 34* | -11 | -1.1 | 19 | 8
O=C(Nc1ccc(Cl)c(Cl)c1)C1=Cc2ccccc2OC1 | 9 | 42* | -4 | -0.25 | . | 5
O=C(NCc1ccc2c(c1)OCO2)c1cccc(Cl)c1 | -2 | 2 | -4 | 0.1 | -13 | 9
c1csc(-c2noc(COc3ccc4c(c3)CCCC4)n2)c1 | -7 | 9 | 5 | 1 | 61* | 3
CCn1cnc2c1c(=O)n(Cc1csc(-c3ccccc3)n1)c(=O)n2Cc1ccccc1 | -2 | 48* | -4 | -1.6 | 32 | -8
CCn1cc(C(=O)O)c(=O)c2cnc(N3CCNCC3)nc21 | . | . | . | . | 7 | -3
CC(NC(=O)c1ccc(CS(=O)(=O)c2cccc(C(F)(F)F)c2)o1)c1ccc2c(c1)OCCO2 (stereo not drawn) | 37* | 14 | -4 | -1.1 | . | 5
CN1C(=O)NC(c2ccc(O)cc2)C(C(=O)c2cccs2)C1(O)C(F)(F)F (stereo not drawn) | -2 | 7 | 80* | 0.44 | 58 | 6
Cc1nc(-c2cccc(S(=O)(=O)N3CCCCCC3)c2)cs1 | -4 | 16 | -5 | -1.7 | . | 2
CCc1ccc(NC(=O)c2c(Cl)nc(C)c(Cl)c2C)cc1 | . | . | . | -0.76 | . | .
O=C(CCSc1ccccc1)Nc1nnc(-c2ccccc2)o1 | 5 | -3 | 0 | . | 39 | 3
Cc1ccc(-c2ccc(/C=N/n3cnnc3)o2)cc1Cl | 80* | 60* | -2 | -0.46 | 2 | 8
Cc1ccccc1Cn1cc(NC(=O)c2noc3c2CC(C(C)(C)C)CC3)cn1 (stereo not drawn) | 4 | 2 | 2 | -1.3 | -5 | 8
Cc1cc(CN2CCN(CCC#N)CC2)c(O)c(C2(C)CCCCC2)c1 | -2 | 59* | 7 | 1.1 | 32 | 5
Cn1c(=O)oc2cc(S(=O)(=O)N3CCCC(C(=O)N4CCc5ccccc5C4)C3)ccc21 (stereo not drawn) | -5 | 51* | -10 | . | 18 | 11

High-throughput results deposited in PubChem BioAssay by several laboratories.
